Assay results collected from several papers.
Lines come from different studies, so protocols differ.
Target: Dual specificity tyrosine-phosphorylation-regulated kinase 1A (DYRK1A, Homo sapiens, UniProt Q13627)

SMILES	assay	setting	endpoint	value
O=C(O)c1ccc2c(c1)nc(NCc1ccccc1)c1ncncc12	enzyme activity, inhibitor, radiometric	1 µM	remaining activity	61%
CC/C(=N\NC(=O)NCc1cccc(O)c1)c1ccc(O)c(C)c1O	enzyme activity, inhibitor	0.1 µM	inhibition	-4.7%
O=C(O)c1ccc2c(c1)nc(NCCc1cccc(Cl)c1)c1ncncc12	enzyme activity, inhibitor, radiometric	1 µM	remaining activity	44%
CCCS(=O)(=O)Nc1ccc(F)c(C(=O)c2c[nH]c3ncc(-c4ccc(Cl)cc4)cc23)c1F	enzyme activity, inhibitor	1 µM	inhibition	< 10%
O=C1NC(c2ccccn2)Sc2ccccc21 (stereo not shown)	cell-free assay, competition with immobilised ligand	1 µM	remaining binding	100%
O=C(O)c1ccc2c(c1)nc(Nc1ccc(F)c(Cl)c1)c1ncncc12	enzyme activity, inhibitor, radiometric	1 µM	remaining activity	1%
CO[C@@H](C)c1c(Nc2ccc([C@@H](N(C)C(=O)C3CCS(=O)(=O)CC3)C(F)(F)F)cc2)cnc2cc(Cl)nn12	cell-free assay, competition with immobilised ligand	1 µM	remaining binding	92%
CCN1/C(=C/C(C)=O)Sc2ccc(OC)cc21	cell-free assay	0.5 µM	remaining signal	28.9%
CN([C@@H]1CCc2c(CC(=O)O)c3cc(S(C)(=O)=O)ccc3n2C1)S(=O)(=O)c1ccc(F)cc1	cell-free assay, competition with immobilised ligand	1 µM	remaining binding	81%
Cn1c2c(Cl)c(Cl)ccc2c2cn[nH]c(=O)c21	thermal stability, DSF	10 µM	ΔTm	1.3 °C
Cn1cncc1C1=CN(c2ncnc3[nH]cnc23)CCS1	enzyme activity, inhibitor, radiometric	2 µM	inhibition	95.4%
CN(C)C1CCN(CC#Cc2nn(C3CCCC3)c3nc(NCc4ccccc4)ncc23)C1 (stereo not shown)	enzyme activity, inhibitor, FRET	1 µM	inhibition	4%
O=S(=O)(NC1CCC(c2cc(F)ccc2F)(S(=O)(=O)c2ccc(Cl)cc2)CC1)C(F)(F)F (stereo not shown)	cell-free assay, competition with immobilised ligand	1 µM	remaining binding	78%
O=C(O)c1ccc2c(c1)nc(Nc1ccc3ccccc3c1)c1ncncc12	enzyme activity, inhibitor, radiometric	1 µM	remaining activity	-1%
O=C(Nc1cccnn1)N1CC(C/C=C/c2cncc(Oc3ccc(C(F)(F)F)cn3)n2)C1	cell-free assay, competition with immobilised ligand	1 µM	remaining binding	75%
CS(=O)(=O)CCNCc1ccc(-c2ccc3ncnc(Nc4ccc(OCc5cccc(F)c5)c(Cl)c4)c3c2)o1	cell-free assay	0.5 µM	remaining signal	101%

SMILES	assay	setting	endpoint	value
CC1=C(C#N)[C@@H](c2ccc3[nH]nc(C)c3c2)C(C#N)=C(c2ccc(Cl)cc2)N1	cell-free assay, competition with immobilised ligand	1 µM	remaining binding	100%
N#CCCc1ccc2c(c1)-c1[nH]c3ccc([N+](=O)[O-])cc3c1CC(=O)N2	cell-free assay	0.5 µM	remaining signal	85.9%
CN1CCC2(CC1)NC(=O)c1c(c3ccc(Cl)c(Cl)c3n1C)C2C#N (racemic)	thermal stability, DSF	10 µM	ΔTm	1 °C
COc1cc2ncnc(Nc3ccc(Oc4ccccc4)cc3C)c2cc1OC	enzyme activity, inhibitor	1 µM	inhibition	-1%
Cc1ccc(C(=O)Nc2ccc(CN3CCN(C)CC3)c(C(F)(F)F)c2)cc1C#Cc1cnc2cccnn12	cell-free assay	23.5 nM	remaining signal	81%
Cc1cc(-n2nc(Cc3cc(F)cc(C(F)(F)F)c3)nc2C)ccc1C(N)=O	cell-free assay, competition with immobilised ligand	1 µM	remaining binding	92%
CC(C)[C@H](CO)Nc1nc(Nc2cccc(Cl)c2)c2ncn(C(C)C)c2n1	cell-free assay	0.5 µM	remaining signal	65.4%
O=C(O)c1ccc2c(c1)nc(NCCc1cccc(F)c1)c1ncncc12	enzyme activity, inhibitor, radiometric	1 µM	remaining activity	18%
Cn1c2c(c3ccc(Cl)c(Cl)c31)C(C#N)C(C)(C)NC2=O (stereo not shown)	thermal stability, DSF	10 µM	ΔTm	3.2 °C
N#Cc1cccc(Nc2nc3cc(C(=O)O)ccc3c3cncnc23)c1	enzyme activity, inhibitor, radiometric	1 µM	remaining activity	3%
CC1(C)NC(=O)c2[nH]c3c(Cl)c(Cl)ccc3c2C1C#N (stereo not shown)	thermal stability, DSF	10 µM	ΔTm	2.6 °C
COc1cc(/C=C/C(=O)CC(=O)/C=C/c2ccc(O)c(OC)c2)ccc1O	enzyme activity, inhibitor	1 µM	activity vs control	20%
C[C@@H]1CN(c2cc(-c3nn(C)c4ccc(OC5(C)CC5)cc34)ncn2)C[C@H](C)O1	cell-free assay, competition with immobilised ligand	1 µM	remaining binding	81%
O=C(O)c1ccc2c(c1)nc(NCCc1cccc(Cl)c1)c1ccncc12	enzyme activity, inhibitor, radiometric	1 µM	remaining activity	17%
Cc1cc(NC(=O)c2cccc3cc(-c4cccc5[nH]nc(N)c45)ccc23)ccc1F	enzyme activity, inhibitor	0.1 µM	activity vs control	110%
